Marks after values point to notes of the source that are not given here.
Legend:
rat synovial cells [1] = assay: LDH activity assay of synovial cells in vitro; assay type: cell-based; details: for LDH activity ± SD: 1 μM, supernatant of rat synovial cells, 48 h; for LDH content in the supernatant / damage to synovial cells (in words): compared with the normal group
In short: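 Log-phase rat synovial cells (2 × 10⁴/well) were cultured 48 h at 37 °C, 5% CO₂. They then received test compound at graded concentrations, methotrexate, or DMSO vehicle for 48 h. Plates were centrifuged 10 min, and supernatant LDH was assayed with a kit. Activity (U/L) = [(OD sample − OD control)/([…] − OD blank)] × 0.2 mM × 1000. Three independent experiments, each in triplicate.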

[2] = Acute toxicity test in mice; details: both, mouse, in vivo, po
In short: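 Single oral gavage of 0.4 mL test substance to SPF mice (18–22 g) after 1-week acclimatization at 22 ± 2 °C on a 12 h light/dark cycle. Mice were randomized into 10 groups, half male and half female, fasted 8 h before dosing and 2 h after. Mortality, death time and signs of poisoning were recorded over 14 days, and LD50 was taken as the acute toxicity measure.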

rat synovial cells [3] = assay: Morphology of rat synovial cells in vitro; assay type: cell-based; details: 1 μM, 48 h, Figure 3
In short: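 Synovial cells at 70–80% confluence were detached with 0.25% trypsin and seeded at 5000 cells/well in 24-well plates. Groups received test compound (1 μM), methotrexate (1 μM) or DMSO, with an untreated normal group. After 48 h culture, morphology was examined by cell imaging analysis.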

[4] = test system: CFA-induced arthritis in rats; assay: Complete Freund's adjuvant induced arthritis in rats; assay type: in vivo, rat; details: for IL-6 content in serum after treatment / TNF-α content in serum after treatment: high dose (100 mg·kg^–1·d^–1) and low dose (50 mg·kg^–1·d^–1); for IL-6 content in serum after treatment: Figure 4c; for TNF-α content in serum after treatment: Figure 4d; for change of paw volume before and after treatment: oral
In short: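 SPF adult rats (200 ± 20 g) were acclimatized 2 weeks at 22 ± 3 °C and 40–70% humidity. Arthritis was induced with 0.1 mL CFA injected 2 cm from the tail root; the normal group received saline. From day 14 after induction, rats were dosed orally at 50 or 100 mg·kg⁻¹·d⁻¹ daily for 14 days. Paw volume was measured by toe volume meter before induction and on dosing days 1 and 14.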

[5] = test system: TNF-α, IL-1β, and IL-6 in rat synovial cells; assay: Inflammatory cytokines in the rat synovial cell supernatant; assay type: cell-based; details: 1 μM, LPS 1 μg·mL^–1, compared with the LPS group, p < 0.01
In short: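 After 24 h they were stimulated with LPS (1 μg·mL⁻¹) for 24 h, then treated with test compound or methotrexate at 1 μM for 24 h. Supernatant was centrifuged at 3000 rpm for 15 min, and TNF-α, IL-1β and IL-6 were measured by ELISA. Three independent experiments, each in triplicate.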

[6] = test system: TLR4, MyD88, NF-κB, and IκB in rat synovial cells; assay: TLR4/NF-κB signaling pathway protein expression in rat synovial cells; assay type: cell-based; details: 1 μM, LPS 1 μg·mL^–1, compared with the LPS group, p < 0.01
In short: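 Synovial cells (5000/well) were cultured 24 h, stimulated with LPS (1 μg·mL⁻¹) for 24 h, then treated with test compound at 1 μM for 24 h. Cells were fixed in 4% fixative for 45 min, permeabilized with 0.25% Triton for 15 min and blocked with 5% BSA for 10 min. Rabbit anti-rat primaries (1:100 or 1:200) were applied overnight at 4 °C, then FITC goat anti-rabbit (1:400, 30 min, 37 °C) and DAPI (1:800). Read-out was mean fluorescence intensity.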

rat synovial cells [7] = details: read-out: IC50, growth of synovial cells; cited from earlier work
[8] = 50 mg·kg^–1·d^–1 for 14 days, Figure 4a

Row | SMILES | LDH activity ± SD (rat synovial cells [1]) | LDH content in the supernatant / damage to synovial cells (in words) (rat synovial cells [1]) | LD50 at 14 days [2] | morphology of rat synovial cells (rat synovial cells [3]) | IL-6 content in serum after treatment [4] | TNF-α content in serum after treatment [4] | change of paw volume before and after treatment [4, 8] | change of paw volume before and after treatment ([4]; 100 mg·kg^–1·d^–1 for 14 days, Figure 4b) | content of IL-1β in the supernatant [5] | content of IL-6 in the supernatant [5] | content of TNF-α in the supernatant [5] | expression of MyD88 [6] | expression of NF-κB [6] | expression of TLR4 [6] | expression of the IκB protein [6] | IC50 (rat synovial cells [7])
1 | O=C1C=C2CC[C@@H](C(=O)O)CC2C(=O)C1 (stereo partly drawn) [Compound 21] | 297.79 ± 49.6 U/L | little damage to synovial cells |  |  |  |  |  |  |  |  |  |  |  |  |  | 
2 | CCOC(=O)[C@@H]1CCC2=CC(=O)CC(=O)C2C1 (stereo partly drawn) [Compound 23] | 342.78 ± 22.74 ^c U/L | little damage to synovial cells | 2307 ± 7.37 mg/kg | significant concentration dependence on synovial cell injury |  |  |  |  |  |  |  |  |  |  |  | 
3 | O=C1C=C2CC[C@@H](C3CCC(=O)CC3)CC2C(=O)C1 (stereo partly drawn) [Compound 28, (7R)-7-(4-oxocyclohexyl)-6,7,8,8a-tetrahydronaphthalene-1, 3 (2H, 5H)-dione] | 375.29 ± 17.87 ^c U/L | little damage to synovial cells |  | significant concentration dependence on synovial cell injury |  |  |  |  |  |  |  |  |  |  |  | 
4 | O=C1C=C2CC[C@@H](O)CC2C(=O)C1 (stereo partly drawn) [Compound 32, (7R)-7-hydroxy-6,7,8,8a-tetrahydronaphthalene-1, 3 (2H, 5H)-dione] | 307.02 ± 30.86 ^c U/L | little damage to synovial cells | 2658 ± 9.06 mg/kg | significant concentration dependence on synovial cell injury | basically at a low level | decreased | little change | hardly changed | significantly decreased | significantly decreased | significantly decreased | significantly downregulated | significantly downregulated | significantly downregulated | significantly upregulated | 
5 | CC(=O)N[C@@H]1CCC2=CC(=O)CC(=O)C2C1 (stereo partly drawn) [Compound 33] | 264.24 ± 27.71 U/L | little damage to synovial cells |  |  |  |  |  |  |  |  |  |  |  |  |  | 
6 | O=C1C=C2CCC(F)(F)CC2C(=O)C1 (stereo not drawn) [Compound 36, 7,7-difluoro-6,7,8,8a-tetrahydronaphthalene-1,3 (2H, 5H)-dione] | 292.07 ± 31.56 U/L | little damage to synovial cells | 2709 ± 8.63 mg/kg | significant concentration dependence on synovial cell injury |  |  |  |  |  |  |  |  |  |  |  | 
7 | CC(C)[C@H]1CC[C@]2(C)C(=O)CCC(=O)C=C12 [Dysodensiol K] |  |  |  |  |  |  |  |  |  |  |  |  |  |  |  | 11.8 ± 0.23 µM
8 | CN(Cc1cnc2nc(N)nc(N)c2n1)c1ccc(C(=O)N[C@@H](CCC(=O)O)C(=O)O)cc1 [methotrexate, reference compound] | 438.75 ± 11.50 ^c U/L | significantly increased | 1368 ± 5.34 mg/kg | significantly damaged | basically at a low level | decreased | significant volume change |  | significantly decreased | significantly decreased | significantly decreased | significantly downregulated | significantly downregulated | significantly downregulated | significantly upregulated | 
